Published values from different studies.
Lines come from different studies, so protocols differ. pEC50, pIC50: −log10 of the molar value.
Effect on: cell growth or viability

COc1ccc(NC(=O)c2c(Nc3ccccc3)sc(C#N)c2NC(=O)CNc2ccc([N+](=O)[O-])cc2)cc1  viability (HepG2; SRB; 100 µM, 48 h): 46.2%
C=CC(=O)Nc1cccc(Nc2nc(Nc3ccc(OCCOC)cc3)ncc2F)c1  GI50 (Ramos; 48 h): 9.2 µM
Cc1cc(Nc2ccc(C(=O)N/N=C/c3cc4ccccc4[nH]3)cc2)c2cccc(O)c2n1  inhibition (Huh-7; MTT; 20 µM): 60.2%
CCOC(=O)Cc1sc(NCc2ncccn2)nc1-c1ccccn1  CC50 (Huh-7): > 40 µM
CC(C)C[C@H](NC(=O)[C@H](Cc1ccccc1)NC(=O)c1cnccn1)B(O)O  pIC50 (NCI-H2009; ATP luminescence): 7.77
COc1ccc(NC(=O)c2c(Nc3ccccc3)sc(C(=O)NN=Cc3ccccc3)c2NC(C)=O)cc1  viability (HepG2; SRB; 10 nM, 48 h): 85.3%
c1ccc(-c2csc(NCc3ncccn3)n2)nc1  CC50 (Huh-7): > 40 µM
COc1ccc(NC(=O)c2c(Nc3ccccc3)sc(C#N)c2NC(=O)CNc2ccc(Br)cc2)cc1  viability (HepG2; SRB; 1 nM, 48 h): 102%
COc1cc2c(Nc3ccc(Br)cc3F)ncnc2cc1OCC1CCN(C)CC1  GI50 (NCI-H292; ATP luminescence; 72 h): 1.14 µM
COc1cc(Nc2nccc(-c3cnn4nc(OC)ccc34)n2)cc(C(F)(F)F)c1  pIC50 (NCI-H292; ATP luminescence): 6.35
Cc1cc(Nc2ccc(C(=O)N/N=C/c3ccccc3)cc2)c2cccc(O)c2n1  inhibition (Huh-7; MTT; 20 µM): 32.3%
C[C@@H](NC(=O)[C@H](CCCCNC(=O)C(F)(F)F)NS(C)(=O)=O)C(=O)N[C@@H](CCCNC(=N)N)C(N)=O  pEC50 (HEK-293T; MTT; 72 h): 4.34 to 5.43
Cc1cc(Nc2ccc(C(=O)N/N=C/c3ccc[nH]3)cc2)c2cccc(O)c2n1  inhibition (Huh-7; MTT; 20 µM): 68.3%
COc1ccc(NCC(=O)Nc2c(C#N)sc(Nc3ccccc3)c2C(=O)Nc2ccc(OC)cc2)cc1  viability (HepG2; SRB; 100 µM, 48 h): 50.3%
COc1cc(N2CCC(N3CCN(C)CC3)CC2)ccc1Nc1ncc(Cl)c(Nc2ccccc2P(C)(C)=O)n1  GI50 (NCI-H292; ATP luminescence; 72 h): 2.76 µM
COc1ccc(NC(=O)c2c(Nc3ccccc3)sc(C(=O)NN=Cc3ccc(Br)cc3)c2NC(C)=O)cc1  viability (HepG2; SRB; 10 µM, 48 h): 73.9%
CCCCCCCCCCCCNC(=S)NCCCC[C@H](NS(C)(=O)=O)C(=O)N[C@@H](C)C(=O)N[C@@H](CCCNC(=N)N)C(N)=O  pEC50 (HEK-293T; MTT; 72 h): ~4.00
Cc1cc(Nc2ccc(C(=O)N/N=C/c3cccs3)cc2)c2cccc(O)c2n1  inhibition (Huh-7; MTT; 20 µM): 42.1%
COc1ccc(C=NNC(=O)c2sc(Nc3ccccc3)c(C(=O)Nc3ccc(OC)cc3)c2NC(C)=O)cc1  viability (HepG2; SRB; 1 µM, 48 h): 68.4%
C=CC(=O)N1CCC[C@@H](n2nc(-c3ccc(Oc4ccccc4)cc3)c3c(N)ncnc32)C1  GI50 (Ramos; 48 h): > 10 µM
Cc1cccc(/C=N/NC(=O)c2ccc(Nc3cc(C)nc4c(O)cccc34)cc2)n1  inhibition (Huh-7; MTT; 20 µM): 53.1%
COc1ccc(NC(=O)c2c(Nc3ccccc3)sc(C(=O)NN=Cc3ccc(OC)c(O)c3)c2NC(C)=O)cc1  viability (HepG2; SRB; 1 µM, 48 h): 46.5%
Cc1cc(Nc2ccc(C(=O)N/N=C/c3ccc(C)s3)cc2)c2cccc(O)c2n1  inhibition (Huh-7; MTT; 20 µM): 43.3%
CCCCCCCCCCCCNC(=O)NCCCC[C@H](NS(C)(=O)=O)C(=O)N[C@H](C)C(=O)N[C@@H](CCCNC(=N)N)C(N)=O  pEC50 (HEK-293T; MTT; 72 h): 4.42 to 4.54
COc1ccc(NC(=O)c2c(Nc3ccccc3)sc(C(=O)NN=Cc3ccc(C)cc3)c2NC(C)=O)cc1  viability (HepG2; SRB; 1 µM, 48 h): 82.7%
COc1ccc(/C=N/NC(=O)c2ccc(Nc3cc(C)nc4c(O)cccc34)cc2)cc1O  inhibition (Huh-7; MTT; 20 µM): 30.2%
